Laboratory results taken from ChEMBL document CHEMBL4725483, “Simultaneous Inhibition of SIRT2 Deacetylase and Defatty-Acylase Activities via a PROTAC Strategy” (ACS Med Chem Lett, 2020).
Active and inactive are the calls of the source. The rule behind the calls is not given here.

Experiments:
[1] = target: T1, NAD-dependent protein deacetylase sirtuin-1 (Homo sapiens, UniProt Q96EB6); assay: Inhibition of human SIRT1 deacetylation activity using H3K9Ac as substrate preincubated for 15 mins in presence of NAD+ followed by substrate addition by HPLC analysis
T1 sequence (Q96EB6 whole entry): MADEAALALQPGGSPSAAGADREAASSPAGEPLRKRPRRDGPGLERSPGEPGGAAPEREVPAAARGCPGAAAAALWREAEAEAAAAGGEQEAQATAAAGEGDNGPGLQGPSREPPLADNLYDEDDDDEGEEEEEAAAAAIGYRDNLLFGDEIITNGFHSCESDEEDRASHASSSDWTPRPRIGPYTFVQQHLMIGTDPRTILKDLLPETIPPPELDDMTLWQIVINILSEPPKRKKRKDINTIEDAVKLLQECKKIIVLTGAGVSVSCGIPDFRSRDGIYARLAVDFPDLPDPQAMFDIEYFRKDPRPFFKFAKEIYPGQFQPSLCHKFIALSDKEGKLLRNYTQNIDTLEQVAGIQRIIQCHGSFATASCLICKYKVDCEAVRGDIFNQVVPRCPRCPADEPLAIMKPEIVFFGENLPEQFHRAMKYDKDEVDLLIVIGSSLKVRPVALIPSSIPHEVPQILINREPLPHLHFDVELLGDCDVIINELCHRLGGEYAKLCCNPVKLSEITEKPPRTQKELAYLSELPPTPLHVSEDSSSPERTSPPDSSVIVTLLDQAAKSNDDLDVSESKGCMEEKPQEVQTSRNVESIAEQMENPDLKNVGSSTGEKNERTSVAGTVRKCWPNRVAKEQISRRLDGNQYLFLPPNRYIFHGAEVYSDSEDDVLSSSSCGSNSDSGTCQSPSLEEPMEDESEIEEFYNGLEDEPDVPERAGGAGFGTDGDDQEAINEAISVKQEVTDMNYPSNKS
Outline: (§1)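 In vitro sirtuin reaction mixture with compound at a range of concentrations. Compound was preincubated with NAD+ and the enzyme before the substrate peptide was added. IC50 taken from the concentration series.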

[2] = target: T2, Protein cereblon/NAD-dependent protein deacetylase sirtuin-2 (Homo sapiens) (UniProt Q8IXJ6+Q96SW2); assay: Protac activity at CRBN/SIRT2 in human MCF7 cells assessed as SIRT2 degradation at 5 to 10 uM after 48 hrs by immunoblot analysis; type: cell-based; conditions: dose microM 5-10, time 48.0 hrs
T2 sequence (Q96SW2 whole entry, looked up, one chain of several): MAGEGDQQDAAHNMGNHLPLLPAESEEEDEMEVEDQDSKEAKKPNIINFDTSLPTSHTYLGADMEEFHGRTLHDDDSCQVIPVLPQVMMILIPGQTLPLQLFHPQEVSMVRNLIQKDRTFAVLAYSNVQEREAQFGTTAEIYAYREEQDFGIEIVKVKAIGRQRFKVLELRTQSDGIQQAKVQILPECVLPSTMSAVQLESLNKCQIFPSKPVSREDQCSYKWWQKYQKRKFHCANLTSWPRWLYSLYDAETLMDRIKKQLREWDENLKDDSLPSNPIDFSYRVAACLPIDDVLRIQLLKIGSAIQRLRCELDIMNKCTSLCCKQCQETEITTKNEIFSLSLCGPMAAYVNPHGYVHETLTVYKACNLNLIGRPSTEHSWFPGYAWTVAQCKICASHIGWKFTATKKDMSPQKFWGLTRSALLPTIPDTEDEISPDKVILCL
Outline: (§2)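 Cells exposed to compound at the indicated concentrations for 48 h. SIRT1, SIRT2 and SIRT3 levels were read by immunoblot.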

[3] = target: T3, Protein cereblon/NAD-dependent protein deacetylase sirtuin-3, mitochondrial (Homo sapiens) (UniProt Q9NTG7+Q96SW2); assay: Protac activity at CRBN/SIRT3 in human BT549 cells assessed as SIRT3 degradation at 5 to 10 uM after 48 hrs by immunoblot analysis; type: cell-based; conditions: BT-549, dose microM 5-10, time 48.0 hrs
T3 sequence (Q96SW2 whole entry, looked up, one chain of several): as above
Outline: (§3)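 MCF7 or BT-549 cells exposed to inhibitor at the indicated concentrations for 48 h; SIRT1, SIRT2 and SIRT3 levels read by immunoblot.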

[4] = target: T2, Protein cereblon/NAD-dependent protein deacetylase sirtuin-2 (Homo sapiens); assay: Protac activity at CRBN/SIRT2 in human MDA-MB-231 cells assessed as SIRT2 degradation after 48 hrs by immunoblot analysis; type: cell-based
Outline: (§4)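 In MDA-MB-231 and MDA-MB-468 cells, SIRT2 was assessed by immunoblot after compound treatment.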

[5] = target: T2, Protein cereblon/NAD-dependent protein deacetylase sirtuin-2 (Homo sapiens); assay: Protac activity at CRBN/SIRT2 in human MCF7 cells assessed as SIRT2 degradation at 25 uM by immunoblot analysis; type: cell-based
Outline: (§5)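 MCF7 cells treated at a fixed concentration (10 or 25 μM) and harvested at several incubation times; SIRT2 level read by immunoblot.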

[6] = target: T4, NAD-dependent protein deacetylase sirtuin-2 (Homo sapiens, UniProt Q8IXJ6); assay: Inhibition of human SIRT2 defatty-acylation activity using peptide substrate in presence of NAD+ by HPLC analysis
T4 sequence (Q8IXJ6 whole entry): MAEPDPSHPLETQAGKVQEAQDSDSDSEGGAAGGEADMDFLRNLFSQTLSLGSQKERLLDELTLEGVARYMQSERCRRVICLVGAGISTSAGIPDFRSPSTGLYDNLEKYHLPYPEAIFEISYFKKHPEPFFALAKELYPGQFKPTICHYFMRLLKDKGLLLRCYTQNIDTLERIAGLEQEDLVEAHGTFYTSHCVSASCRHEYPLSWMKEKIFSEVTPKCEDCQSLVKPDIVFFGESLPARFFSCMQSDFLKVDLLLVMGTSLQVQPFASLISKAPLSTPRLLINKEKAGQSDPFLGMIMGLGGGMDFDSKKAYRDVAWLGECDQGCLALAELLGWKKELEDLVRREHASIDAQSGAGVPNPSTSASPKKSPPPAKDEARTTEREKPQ

[7] = target: T2, Protein cereblon/NAD-dependent protein deacetylase sirtuin-2 (Homo sapiens); assay: Protac activity at CRBN/SIRT2 in human BT549 cells assessed as SIRT2 degradation at 5 to 10 uM after 48 hrs by immunoblot analysis; type: cell-based; conditions: BT-549, dose microM 5-10, time 48.0 hrs; outline: as §2
[8] = target: T5, Protein cereblon/NAD-dependent protein deacetylase sirtuin-1 (Homo sapiens) (UniProt Q96EB6+Q96SW2); assay: Protac activity at CRBN/SIRT1 in human BT549 cells assessed as SIRT1 degradation at 5 to 10 uM after 48 hrs by immunoblot analysis; type: cell-based; conditions: BT-549, dose microM 5-10, time 48.0 hrs; outline: as §3
T5 sequence (Q96SW2 whole entry, looked up, one chain of several): as the sequence (Q96SW2 whole entry, looked up, one chain of several) above

[9] = target: T2, Protein cereblon/NAD-dependent protein deacetylase sirtuin-2 (Homo sapiens); assay: Protac activity at CRBN/SIRT2 in human MCF7 cells assessed as SIRT2 degradation at 10 uM by immunoblot analysis; type: cell-based; conditions: TDE = time-dependent effect; outline: as §5
[10] = target: NAD-dependent protein deacylase sirtuin-5, mitochondrial (Homo sapiens, UniProt Q9NXA8); assay: Inhibition of human SIRT5 deacetylation activity using H3K9Ac as substrate preincubated for 15 mins in presence of NAD+ followed by substrate addition by HPLC analysis; outline: as §1
Sequence of NAD-dependent protein deacylase sirtuin-5, mitochondrial (Q9NXA8 whole entry): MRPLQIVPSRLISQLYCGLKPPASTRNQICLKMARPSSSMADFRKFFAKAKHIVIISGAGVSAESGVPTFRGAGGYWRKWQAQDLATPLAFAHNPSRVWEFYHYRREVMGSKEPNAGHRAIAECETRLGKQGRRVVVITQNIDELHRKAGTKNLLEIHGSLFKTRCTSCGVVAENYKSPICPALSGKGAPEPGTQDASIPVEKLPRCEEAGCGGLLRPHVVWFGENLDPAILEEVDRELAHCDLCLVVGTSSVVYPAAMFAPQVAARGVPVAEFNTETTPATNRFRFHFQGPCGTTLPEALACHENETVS

[11] = target: T4, NAD-dependent protein deacetylase sirtuin-2; assay: Inhibition of human SIRT2 defatty-acylation activity using peptide substrate preincubated in presence of NAD+ followed by substrate addition by HPLC analysis
Outline: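 SIRT2 defatty-acylase reaction with compound at a range of concentrations. Compound was preincubated with NAD+ and SIRT2 before the peptide substrate was added. IC50 derived from the dose series.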

[12] = target: T6, NAD-dependent protein deacetylase sirtuin-3, mitochondrial (Homo sapiens, UniProt Q9NTG7); assay: Inhibition of human SIRT3 deacetylation activity using H3K9Ac as substrate preincubated for 15 mins in presence of NAD+ followed by substrate addition by HPLC analysis; outline: as §1
T6 sequence (Q9NTG7 whole entry): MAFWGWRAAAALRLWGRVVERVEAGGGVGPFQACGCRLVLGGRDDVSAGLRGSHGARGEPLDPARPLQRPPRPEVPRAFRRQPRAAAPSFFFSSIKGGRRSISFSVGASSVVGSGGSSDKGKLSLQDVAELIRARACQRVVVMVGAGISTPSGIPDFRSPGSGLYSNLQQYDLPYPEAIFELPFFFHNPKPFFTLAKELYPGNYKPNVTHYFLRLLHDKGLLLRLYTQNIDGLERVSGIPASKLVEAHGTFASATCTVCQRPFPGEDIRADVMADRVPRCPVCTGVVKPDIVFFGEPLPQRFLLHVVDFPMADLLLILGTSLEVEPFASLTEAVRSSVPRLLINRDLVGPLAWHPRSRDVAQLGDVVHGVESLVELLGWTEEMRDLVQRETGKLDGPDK

[13] = target: T5, Protein cereblon/NAD-dependent protein deacetylase sirtuin-1 (Homo sapiens); assay: Protac activity at CRBN/SIRT1 in human MCF7 cells assessed as SIRT1 degradation at 5 to 10 uM after 48 hrs by immunoblot analysis; type: cell-based; conditions: dose microM 5-10, time 48.0 hrs; outline: as §3
[14] = target: T2, Protein cereblon/NAD-dependent protein deacetylase sirtuin-2 (Homo sapiens); assay: Protac activity at CRBN/SIRT2 in human MDA-MB-468 cells assessed as SIRT2 degradation after 48 hrs by immunoblot analysis; type: cell-based; outline: as §4
[15] = target: T4, NAD-dependent protein deacetylase sirtuin-2; assay: Inhibition of human SIRT2 deacetylation activity using H3K9Ac as substrate in presence of NAD+ by HPLC analysis
Homo sapiens = species: Homo sapiens; assay: Selectivity ratio of IC50 for inhibition of human SIRT1 deacetylation activity to IC50 for inhibition of human SIRT2 deacetylation activity
Outline: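 Ratio of SIRT1 deacetylase IC50 to SIRT2 deacetylase IC50, both measured with compound, NAD+ and enzyme preincubated before peptide substrate addition.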

[16] = target: T4, NAD-dependent protein deacetylase sirtuin-2; assay: Inhibition of human SIRT2 deacetylation activity using H3K9Ac as substrate preincubated for 15 mins in presence of NAD+ by HPLC analysis; outline: as §1
[17] = target: NAD-dependent protein deacylase sirtuin-6 (Homo sapiens, UniProt Q8N6T7); assay: Inhibition of human SIRT6 deacetylation activity using H3K9Ac as substrate preincubated for 15 mins in presence of NAD+ followed by substrate addition by HPLC analysis; outline: as §1
Sequence of NAD-dependent protein deacylase sirtuin-6 (Q8N6T7 whole entry): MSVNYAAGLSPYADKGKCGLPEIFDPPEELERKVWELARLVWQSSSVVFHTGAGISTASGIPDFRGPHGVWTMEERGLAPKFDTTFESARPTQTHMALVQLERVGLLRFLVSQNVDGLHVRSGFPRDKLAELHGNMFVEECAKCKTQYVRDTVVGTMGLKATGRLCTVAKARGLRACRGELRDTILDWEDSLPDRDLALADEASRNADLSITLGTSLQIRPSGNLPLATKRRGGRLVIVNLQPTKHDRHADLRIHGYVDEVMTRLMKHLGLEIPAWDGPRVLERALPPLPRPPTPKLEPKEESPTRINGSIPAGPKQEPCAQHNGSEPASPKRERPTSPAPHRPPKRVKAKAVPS

[18] = target: T3, Protein cereblon/NAD-dependent protein deacetylase sirtuin-3, mitochondrial (Homo sapiens); assay: Protac activity at CRBN/SIRT3 in human MCF7 cells assessed as SIRT3 degradation at 5 to 10 uM after 48 hrs by immunoblot analysis; type: cell-based; conditions: dose microM 5-10, time 48.0 hrs; outline: as §3
[19] = target: T2, Protein cereblon/NAD-dependent protein deacetylase sirtuin-2 (Homo sapiens); assay: Protac activity at CRBN/SIRT2 in human MCF7 cells assessed as SIRT2 degradation at 5 uM by immunoblot analysis; type: cell-based
MCF7 = assay: Cytotoxicity against human MCF7 cells assessed as reduction in cell viability after 72 hrs; type: functional, cell-based
Outline: (§6)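 Cells incubated with compound or thalidomide for 72 h; cell viability read out at the end of exposure.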

[20] = target: T2, Protein cereblon/NAD-dependent protein deacetylase sirtuin-2 (Homo sapiens); assay: Protac activity at CRBN/SIRT2 in human HEK293T cells stably expressing flag-tagged K-Ras4a assessed as inhibition of SIRT2 defatty-acylation at 10 uM incubated for 42 hrs followed by Alkyne-14 addition and measured after 6 hrs by immunoprecipitation based assay; type: cell-based; conditions: HEK-293T
Outline: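 HEK 293T cells stably expressing Flag-tagged K-Ras4a-G12V were treated for 42 h, then labelled with 50 μM Alk-14 for a further 6 h. K-Ras4a was immunoprecipitated via Flag, and a fluorescent dye was attached by click chemistry. NH2OH removed cysteine fatty acylation. Lysine fatty acylation was read by in-gel fluorescence and quantified relative to DMSO.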

MDA-MB-231 = assay: Cytotoxicity against human MDA-MB-231 cells assessed as reduction in cell viability after 72 hrs; type: functional, cell-based; outline: as §6

Structure (SMILES): CCCCCCCCCCCCCC(=S)NCCCC[C@H](NC(=O)CCOCCOCCNc1cccc2c1C(=O)N(C1CCC(=O)NC1=O)C2=O)C(=O)Nc1ccccc1 (some centres undefined)
- IC50 [1]: 37 µM
- Activity [2]: Active
- Activity [3]: inactive
- Activity [4]: Active
- Activity [5]: inactive
- IC50 [6]: > 83 µM
- Activity [7]: Active
- Activity [8]: inactive
- Activity [9]: Tde
- IC50 [10]: > 83 µM
- IC50 [11]: 0.17 µM
- IC50 [12]: > 83 µM
- Activity [13]: inactive
- Activity [14]: Active
- IC50 [15]: 0.12 µM
- Ratio IC50 (Homo sapiens): 500
- IC50 [16]: 0.069 µM
- IC50 [17]: > 83 µM
- Activity [18]: inactive

Structure (SMILES): O=C(O)CCOCCOCCOCCOCCNc1cccc2c1C(=O)N(C1CCC(=O)NC1=O)C2=O (centres undefined)
- Activity [19]: inactive

Structure (SMILES): CCCCCCCCCCCCCC(=S)NCCCC[C@H](NC(=O)OCc1ccccc1)C(=O)Nc1ccccc1
- Activity [2]: inactive
- Activity [7]: inactive
- IC50 [10]: > 83 µM
- Activity (MCF7): Active
- IC50 [12]: > 83 µM
- IC50 [17]: > 83 µM
- Activity [20]: inactive
- Activity (MDA-MB-231): Active

Structure (SMILES): CCCCCCCCCCCCCC(=S)NCCCC[C@H](NC(=O)CCOCCOCCOCCOCCNc1cccc2c1C(=O)N(C1CCC(=O)N(C)C1=O)C2=O)C(=O)Nc1ccccc1 (some centres undefined)
- Activity [19]: inactive
